In ChEMBL document CHEMBL1139173, “Novel selective human mitochondrial kinase inhibitors: design, synthesis and enzymatic activity” (Bioorg Med Chem, 2007):
Calls of active or inactive are those of the source. The calls are words filed in the database; no cut-off is given here.

Assays:
Deoxynucleoside kinase = biological target: T1, Deoxynucleoside kinase (Drosophila melanogaster, UniProt Q9XZT6); experiment: Inhibition of Drosophila melanogaster dNK assessed as [methyl-3H]dThd phosphorylation
T1 sequence (Q9XZT6 whole entry): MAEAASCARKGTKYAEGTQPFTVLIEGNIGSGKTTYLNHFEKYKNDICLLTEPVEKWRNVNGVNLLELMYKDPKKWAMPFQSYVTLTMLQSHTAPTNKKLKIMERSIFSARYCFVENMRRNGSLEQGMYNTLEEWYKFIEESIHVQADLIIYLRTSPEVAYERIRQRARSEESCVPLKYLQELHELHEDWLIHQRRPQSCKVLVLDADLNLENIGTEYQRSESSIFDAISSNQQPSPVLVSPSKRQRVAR
Procedure, shortened: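 Purified recombinant enzyme expressed as a GST fusion. Mix: 50 mM Tris–HCl pH 8.0, 2.5 mM MgCl2, 10 mM DTT, 0.5 mM CHAPS, 3 mg/mL BSA, 2.5 mM ATP, 2 µM [methyl-3H]dThd (0.25 µCi). Incubated 37 °C, 30 min, with varied inhibitor levels. Aliquots spotted on DE-81 disks, washed, scintillation-counted.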

[1] = biological target: T2, Thymidine kinase 2, mitochondrial (Homo sapiens, UniProt O00142); experiment: Inhibition of human TK2 assessed as [methyl-3H]dThd phosphorylation
T2 sequence (O00142 whole entry): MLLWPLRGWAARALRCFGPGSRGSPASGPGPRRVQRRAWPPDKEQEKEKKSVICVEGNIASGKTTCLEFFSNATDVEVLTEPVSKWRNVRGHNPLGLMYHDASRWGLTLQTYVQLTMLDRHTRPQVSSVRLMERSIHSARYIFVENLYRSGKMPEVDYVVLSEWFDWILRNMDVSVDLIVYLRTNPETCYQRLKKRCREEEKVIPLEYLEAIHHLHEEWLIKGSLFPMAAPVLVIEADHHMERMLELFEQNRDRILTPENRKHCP
Procedure, shortened: (§1)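 Purified recombinant GST-fusion kinases (from pGEX-5X-1 cDNAs) assayed in 50 mM Tris–HCl pH 8.0, 2.5 mM MgCl₂, 10 mM DTT, 0.5 mM CHAPS, 3 mg/mL BSA, 2.5 mM ATP, 0.25 µCi [methyl-³H]dThd (2 µM), ± varying inhibitor levels, 37 °C for 30 min. Reactions spotted on DE-81 filter disks, washed, and counted by scintillation. IC50 is the concentration halving dThd phosphorylation.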

Thymidine kinase [2] = biological target: T3, Thymidine kinase (Human alphaherpesvirus 1, UniProt Q9QNF7); experiment: Inhibition of HSV1 TK assessed as [methyl-3H]dThd phosphorylation; procedure, shortened: as §1
T3 sequence (Q9QNF7 whole entry): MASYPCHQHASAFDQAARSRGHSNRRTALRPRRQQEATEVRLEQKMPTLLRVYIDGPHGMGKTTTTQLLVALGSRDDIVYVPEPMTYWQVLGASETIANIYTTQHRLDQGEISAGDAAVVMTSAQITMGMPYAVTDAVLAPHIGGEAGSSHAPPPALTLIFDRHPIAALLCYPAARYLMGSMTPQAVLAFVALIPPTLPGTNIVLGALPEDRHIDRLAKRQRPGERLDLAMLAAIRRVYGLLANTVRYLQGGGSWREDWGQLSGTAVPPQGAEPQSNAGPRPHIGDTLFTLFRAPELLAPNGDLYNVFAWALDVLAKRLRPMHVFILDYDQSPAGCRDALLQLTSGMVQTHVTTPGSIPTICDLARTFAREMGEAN

[3] = biological target: T4, Thymidine kinase, cytosolic (Homo sapiens, UniProt P04183); experiment: Inhibition of human TK1 assessed as [methyl-3H]dThd phosphorylation; procedure, shortened: as §1
T4 sequence (P04183 whole entry): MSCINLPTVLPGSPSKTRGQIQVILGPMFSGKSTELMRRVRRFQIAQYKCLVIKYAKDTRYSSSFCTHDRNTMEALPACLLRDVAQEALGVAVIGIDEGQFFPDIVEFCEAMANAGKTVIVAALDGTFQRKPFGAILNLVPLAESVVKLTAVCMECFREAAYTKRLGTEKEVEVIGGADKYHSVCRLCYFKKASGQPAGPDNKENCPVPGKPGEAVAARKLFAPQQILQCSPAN

Thymidine kinase [4] = biological target: T5, Thymidine kinase (Varicella-zoster virus (strain Dumas) (HHV-3) (Human herpesvirus 3), UniProt P09250); experiment: Inhibition of VZV TK assessed as [methyl-3H]dThd phosphorylation; set-up: species or system Human alphaherpesvirus 3
T5 sequence (P09250 whole entry): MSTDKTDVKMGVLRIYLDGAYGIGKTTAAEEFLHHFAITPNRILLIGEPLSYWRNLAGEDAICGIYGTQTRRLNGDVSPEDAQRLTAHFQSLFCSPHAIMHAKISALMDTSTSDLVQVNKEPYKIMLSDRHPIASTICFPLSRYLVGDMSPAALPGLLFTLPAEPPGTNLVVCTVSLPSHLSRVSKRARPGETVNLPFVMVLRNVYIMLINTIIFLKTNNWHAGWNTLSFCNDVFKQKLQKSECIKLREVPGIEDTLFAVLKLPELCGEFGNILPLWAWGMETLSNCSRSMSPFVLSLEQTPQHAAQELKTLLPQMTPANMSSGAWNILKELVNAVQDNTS

[5] = Toxicity assessed as inhibition of mitochondrial function in normal fibroblasts upto 100 uM; format: cell-based; details: human, fibroblast
Procedure, shortened: (§2)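 Primary fibroblasts from healthy-volunteer forearm skin biopsies were used stationary. They were kept at 37 °C in 5% CO₂ in one of two media: permissive DMEM UP (4.5 g/l glucose, 10% FCS, 50 µg/ml uridine) or restrictive GAL (glucose-free RPMI, 50 µM galactose, 10% dialyzed FCS). Cells were exposed to a range of concentrations for 1 week. Viability was counted by trypan blue exclusion.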

[6] = Toxicity assessed as inhibition of mitochondrial function in human fibroblasts above 100 uM; format: cell-based; details: fibroblast; procedure, shortened: as §2
[7] = Toxicity against human fibroblast cells assessed as alteration of cellular viability upto 60 uM; format: cell-based; procedure, shortened: as §2
Homo sapiens = species: Homo sapiens; experiment: Inhibition of human fibroblast mitochondrial cytochrome c oxidase
Procedure, shortened: (§3)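 Stationary normal skin fibroblasts were exposed to various concentrations for one week in permissive medium (glucose, uridine, 10% FCS). Cytochrome c oxidase (complex IV) and succinate dehydrogenase (complex II) activities were then assayed. COX/SDH ratios were calculated, with SDH as the mtDNA-independent control.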

Fibroblast [8] = experiment: Decrease in cytochrome c oxidase to succinate dehydrogenase ratio in human fibroblasts; format: functional, cell-based; procedure, shortened: as §3
Fibroblast [9] = experiment: Decrease in nuclear DNA in human fibroblasts at 100 uM; format: functional; set-up: scale not given: the % may be the effect or the level left
[10] = biological target: Deoxyguanosine kinase, mitochondrial (Homo sapiens) (UniProt Q16854); experiment: Inhibition of human fibroblast mitochondrial deoxyguanosine kinase
[11] = Toxicity against human fibroblast cells assessed as alteration of mitochondrial function up to 60 uM; format: cell-based; procedure, shortened: as §2
[12] = biological target: T2, Thymidine kinase 2, mitochondrial; experiment: Inhibition of human fibroblast mitochondrial TK2 using dCyd substrate
Procedure, shortened: (§4)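 Done on mitochondria isolated from human fibroblasts rather than on recombinant enzymes. TK2 activity was measured with dThd or dCyd as substrate. dGK activity was measured as a control. Read-out was IC50.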

[13] = biological target: T2, Thymidine kinase 2, mitochondrial; experiment: Inhibition of human fibroblast mitochondrial TK2 using dThd substrate; procedure, shortened: as §4
[14] = biological target: T6, Deoxyguanosine kinase, mitochondrial (Homo sapiens, UniProt Q16854); experiment: Inhibition of human fibroblast mitochondrial deoxyguanosine kinase; procedure, shortened: as §4
T6 sequence (Q16854 whole entry): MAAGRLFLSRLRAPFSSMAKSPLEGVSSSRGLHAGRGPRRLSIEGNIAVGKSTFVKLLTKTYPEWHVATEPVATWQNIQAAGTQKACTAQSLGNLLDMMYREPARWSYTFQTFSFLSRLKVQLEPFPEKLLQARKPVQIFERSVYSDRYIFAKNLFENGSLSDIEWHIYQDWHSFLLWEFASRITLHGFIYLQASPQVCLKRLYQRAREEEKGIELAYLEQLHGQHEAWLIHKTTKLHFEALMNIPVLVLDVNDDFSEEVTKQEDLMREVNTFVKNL

NCCCCCC(=O)O[C@H]1[C@H](O)[C@@H](CO)O[C@H]1n1cc(/C=C/Br)c(=O)[nH]c1=O
IC50 (Deoxynucleoside kinase): > 500 µM | IC50 [1]: > 500 µM | IC50 (Thymidine kinase [2]): 322 µM | IC50 [3]: > 500 µM | IC50 (Thymidine kinase [4]): 94 µM

CCCCCCCCCC(=O)N[C@H]1[C@H](O)[C@@H](CO)O[C@H]1n1cc(C)c(=O)[nH]c1=O
IC50 (Deoxynucleoside kinase): > 500 µM | IC50 [1]: 480 µM | IC50 (Thymidine kinase [2]): > 500 µM | IC50 (Thymidine kinase [4]): > 500 µM

Nc1ccn([C@@H]2O[C@H](CO)[C@@H](O)[C@@H]2O)c(=O)n1 [CYTARABINE]
IC50 (Thymidine kinase [2]): > 1000 µM

CCCCCCCC(=O)O[C@H]1[C@H](O)[C@@H](CO)O[C@H]1n1cc(/C=C/Br)c(=O)[nH]c1=O
IC50 (Thymidine kinase [2]): ≥ 1000 µM

Cc1cn([C@@H]2O[C@H](CO)[C@@H](O)[C@@H]2O)c(=O)[nH]c1=O
IC50 (Thymidine kinase [2]): 24 µM

CCCCCCCC(=O)Nc1nc2c(ncn2[C@@H]2O[C@H](CO)[C@@H](O)[C@@H]2OC(=O)CCCCCCC)c(=O)[nH]1
IC50 (Deoxynucleoside kinase): > 500 µM | IC50 [1]: > 500 µM | IC50 (Thymidine kinase [2]): > 500 µM | IC50 [3]: > 500 µM | IC50 (Thymidine kinase [4]): > 500 µM

Nc1nc2c(ncn2[C@@H]2O[C@H](CO)[C@@H](O)[C@@H]2O)c(=O)[nH]1
IC50 (Deoxynucleoside kinase): > 500 µM | IC50 [1]: > 500 µM | IC50 (Thymidine kinase [2]): > 500 µM | IC50 [3]: > 500 µM | IC50 (Thymidine kinase [4]): > 500 µM

NCCCC(=O)O[C@H]1[C@H](O)[C@@H](CO)O[C@H]1n1cc(/C=C/Br)c(=O)[nH]c1=O
IC50 (Deoxynucleoside kinase): 160 µM | IC50 [1]: 187 µM | IC50 (Thymidine kinase [2]): 17 µM | IC50 [3]: > 500 µM | IC50 (Thymidine kinase [4]): 3.6 µM

CC(C)(C)OC(=O)NCCCCCC(=O)O[C@H]1[C@H](O)[C@@H](CO)O[C@H]1n1cc(/C=C/Br)c(=O)[nH]c1=O
IC50 (Deoxynucleoside kinase): 77 µM | IC50 [1]: 61 µM | IC50 (Thymidine kinase [2]): ≥ 500 µM | IC50 (Thymidine kinase [4]): 277 µM

Cc1cn([C@@H]2O[C@H](CO)[C@@H](O)[C@@H]2OCc2ccccc2)c(=O)[nH]c1=O
IC50 (Deoxynucleoside kinase): > 1000 µM | IC50 [1]: 801 µM | IC50 (Thymidine kinase [2]): > 1000 µM | IC50 [3]: > 1000 µM | IC50 (Thymidine kinase [4]): > 1000 µM

CCCCCCCC(=O)O[C@H]1[C@H](O)[C@@H](CO)O[C@H]1n1cnc2c(=O)[nH]c(N)nc21
IC50 (Deoxynucleoside kinase): > 500 µM | IC50 [1]: > 500 µM | IC50 (Thymidine kinase [2]): > 500 µM | IC50 [3]: > 500 µM | IC50 (Thymidine kinase [4]): > 500 µM

CCCCCCCCCC(=O)O[C@H]1[C@H](O)[C@@H](CO)O[C@H]1n1cc(/C=C/Br)c(=O)[nH]c1=O
Activity [5]: Active | IC50 (Thymidine kinase [2]): > 1000 µM | Activity [6]: Toxic | Activity [7]: Non-toxic | Activity (Homo sapiens): Active | Activity (Fibroblast [8]): Active | Activity (Fibroblast [9]): 50% | IC50 [10]: > 1000 µM | Activity [11]: Not Active | IC50 [12]: 97 µM | IC50 [13]: 40 µM | IC50 [14]: > 1000 µM

O=c1[nH]c(=O)n([C@@H]2O[C@H](CO)[C@@H](O)[C@@H]2O)cc1/C=C/Br [SORIVUDINE]
IC50 (Deoxynucleoside kinase): 28 µM | IC50 [1]: 43 µM | IC50 (Thymidine kinase [2]): 3.6 µM | IC50 [3]: > 500 µM | IC50 (Thymidine kinase [4]): 3.2 µM
